# Legend:
# [1] = test system: Bcl6-dependent DLBCL cell lines; test: Growth inhibition determination; assay type: cell-based, human; settings: read-out: GI50 (concentration that inhibited the growth of the cell lines by 50% compared to control); 48 h; group of seven Bcl6-dependent DLBCL cell lines
# Outline: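 Cells seeded so untreated controls stayed in exponential growth through the 48 h exposure, then treated with 0.1–10 μM test compound or water vehicle in 10% serum medium. Viability read by resazurin reduction fluorescence (560Ex/590Em), with viable cells calculated from a standard curve and 6 replicates per condition, and verified by sulforhodamine B or ATP luminescence. Values normalized to controls. Experiments in triplicate. GI50 taken from dose-effect curves and reported as mean with 95% CI.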
# [2] = test system: Bcl6; test: Bcl6 immunoblot in DLBCL cells; assay type: cell-based, human
# Outline: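 Farage, OCI-Ly7 and SU-DHL4 cells exposed 24 h to 0.1, 0.25, 0.5 or 1 μM test compound; OCI-Ly7 also given 0.5 μM for 4, 6, 12, 18, 24 and 48 h. Compound added from concentrated stock to 10% serum medium. Lysates immunoblotted for Bcl6 with N-terminal (N3) and C-terminal (C19) antibodies, actin as loading control.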
# [3] = test system: Toledo xenografts; test: Mice xenotransplant study, Toledo; assay type: in vivo, SCID mice; settings: Bcl6-independent; similar dose (75 mg per kg per day)
# [4] = test system: Bcl6; test: Protein decay determination; assay type: cell-based, human; settings: OCI-Ly7; 0.5 µM PU-H71 after Cycloheximide 5 μM
# Outline: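 OCI-Ly7 cells, control or test-compound treated, incubated with 5 μM cycloheximide over a time course. Bcl6 and actin immunoblotted at each point; Bcl6/actin ratio quantified by densitometry with untreated cells set at 100% and plotted against time.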
# [5] = test system: OCI-Ly7 xenografts; test: Mice xenotransplant study, OCI-Ly7; assay type: in vivo, SCID mice; settings: 75 mg per kg per day; 20 days
# [6] = test system: SU-DHL6 xenograft; test: Mice xenotransplant study, SU-DHL6; assay type: in vivo, SCID mice; settings: 75 mg per kg per day; 20 days
# Outline: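 Additional cohort of SCID mice with s.c. OCI-Ly7 or SU-DHL6 xenografts held until mean tumor volume reached 500 mm3, then given test compound i.p. for 20 days; tumor volume followed by caliper every other day.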
# [7] = test system: Bcl6-independent DLBCL cell lines; test: Growth inhibition determination; assay type: cell-based, human; settings: read-out: GI50 (concentration that inhibited the growth of the cell lines by 50% compared to control); 48 h; group of four Bcl6-independent DLBCL cell lines
# [8] = Toxicity in xenografted mice; assay type: in vivo, SCID mice; settings: 75 mg per kg per day, 10 days
# Outline: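 Xenografted SCID mice dosed i.p. at 75 mg/kg/day were weighed every other day. At euthanasia, blood was collected and tumors and other tissues were harvested, weighed and examined microscopically by pathologists.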
# [9] = test system: BCL6 mRNA; test: mRNA decay determination; assay type: cell-based, human; settings: OCI-Ly7; versus vehicle-treated cells
# Outline: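 OCI-Ly7 cells pretreated 2 h with 0.5 μM test compound or control, then actinomycin D added for a time course. BCL6 mRNA quantified by QPCR against a standard curve, normalized to untreated cells; three independent experiments averaged to derive half-life.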
# [10] = test system: primary human DLBCL cells; test: Primary cells treatment, viability; assay type: cell-based; settings: 2.5 μM; 48 h; versus vehicle-treated controls
# Outline: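 Lymph node biopsies disrupted physically and separated by density gradient; cells kept in 80% RPMI/20% human serum with antibiotics, L-glutamine and HEPES. Exposed in triplicate to 2.5 μM test compound or water for 48 h. Viability read by ATP luminescence and dye exclusion, expressed as percent of vehicle control.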
# [11] = Pharmacokinetic; assay type: in vivo; settings: Farage xenograft mice, 75 mg per kg i.p.
# Outline: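 Mice bearing 1 cm3 Farage xenografts received a single 75 mg/kg i.p. dose of test compound; killed at 6, 12 and 24 h alongside controls. Serum, tumor and normal tissues assayed for compound concentration by HPLC-MS.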
# [12] = test system: Farage, OCI-Ly7 and SU-DHL4 DLBCL xenografts; test: Mice xenotransplant study, pooled; assay type: in vivo, SCID mice; settings: 75 mg per kg per day
# Outline: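 Male SCID mice, 6–8 weeks old, injected s.c. in the left flank with 10^7 low-passage DLBCL cells. At palpable size (about 75–100 mm3, 24–33 days), pairs were randomized to vehicle or 75 mg/kg/day test compound i.p. (reconstituted in sterile water) for 10 days, n = 5 per arm per line. Caliper volume was measured every other day as (smallest diameter² × largest)/2. Mice were euthanized when ≥2 of 10 tumors reached 20 mm. Tumors were weighed and TUNEL-scored as apoptotic/total cells. Survival ran from treatment start to death or tenfold volume rise, by Kaplan-Meier with Cox's F test.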
# [13] = Mice toxicity studies; assay type: in vivo, Balb/c mice; settings: 50 or 75 mg per kg per day; 10 days
smiles,measurement,setting,value
CC(C)NCCCn1c(Sc2cc3c(cc2I)OCO3)nc2c(N)ncnc21 [PU-H71],GI50,[1],1.39 µM
same,Bcl6 protein abundance,"[2]; 24 h, 0.1-1 μM, Farage, OCI-Ly7 and SU-DHL4",dose-dependent reduction
same,"Bcl6 protein (immunoblot, antibodies N3 and C19)","[2]; OCI-Ly7, 0.5 μM, after 18 h",barely detectable
same,effect on xenograft growth,[3],no effect
same,time for relative Bcl6 protein abundance to decrease from 100% to 50%,[4],5 h
same,tumor volume in steady phase,[5],~500 mm^3
same,tumor volume,[6],≤ 100 mm^3
same,GI50,[7],71 µM
same,"toxicity from behavioral, macroscopic or microscopic standpoints",[8],no evidence of toxicity
same,increase in Bcl6 mRNA decay rate,[9],32%
same,cases among 21 DLBCLs with greater than 25% loss of viability,[10],19
same,PU-H71 concentration in tumor,[11]; 6 h,42.1 µg/g
same,PU-H71 concentration in tumor,[11]; 12 h,27.6 µg/g
same,PU-H71 concentration in tumor,[11]; 24 h,12 µg/g
same,PU-H71 in serum,[11]; after the 6 h timepoint,undetectable
same,DLBCL size and weight compared to control,[12]; 10 days,potently reduced
same,survival (tumor growth to critical mass as surrogate) v controls,"[12]; n = 15, Cox's F test P < 0.0001",significantly prolonged
same,"hematologic, renal or hepatic toxicity (blood counts, chemistry, liver function, thyroid hormone)",[13],"no evidence of hematologic, renal or hepatic toxicity"
same,macroscopic or microscopic toxicity,[13],no evidence of macroscopic or microscopic toxicity
